Drawing on ChEMBL document CHEMBL1123096, “Alpha-adrenoreceptor reagents. 3. Synthesis of some 2-substituted 1,4-benzodioxans as selective presynaptic alpha 2-adrenoreceptor antagonists” (J Med Chem, 1985), this text covers potency relative to idazoxan, Ratio and Postsynaptic antagonist for 25 molecules.

In assay [1] the target is Adrenergic receptor alpha-2 (Rattus norvegicus) (UniProt P22086+P19328+P22909). Description: Presynaptic antagonist activity towards alpha-2 adrenergic receptor. Type of assay: functional. A digest of the protocol:
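Vas deferens from rat or mouse; the mouse tissue was in Mg-free Krebs at 30 °C under 0.5 g tension, stimulated at 0.1 Hz, 3 ms, 100–140 V, giving a twitch of about 100 mg. […] Standard curves were run before and after the test curve.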

The target in assay [2] is Adrenergic receptor alpha (Rattus norvegicus) (UniProt P15823+P23944+P43140+P22086+P19328+P22909). Description: Selectivity as ratio […] against alpha-2 receptor to that of alpha-1 receptor. The class given is protein assay.
Assay [3] addresses Adrenergic receptor alpha-1 (Rattus norvegicus) (UniProt P15823+P23944+P43140). Description: post-synaptic antagonist activity towards alpha-1 adrenergic receptor was determined. Concentration giving a dose response to phenylephrine (idazoxan=1) was reported. Type of assay: functional. In short, it runs like this: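 Rat anococcygeus, postsynaptic α1 antagonism. At least five phenylephrine concentration–response curves were run alone, then at least four with the antagonist present.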

Adrenergic receptor alpha-2 (Rattus norvegicus), sequence (P19328 whole entry, looked up): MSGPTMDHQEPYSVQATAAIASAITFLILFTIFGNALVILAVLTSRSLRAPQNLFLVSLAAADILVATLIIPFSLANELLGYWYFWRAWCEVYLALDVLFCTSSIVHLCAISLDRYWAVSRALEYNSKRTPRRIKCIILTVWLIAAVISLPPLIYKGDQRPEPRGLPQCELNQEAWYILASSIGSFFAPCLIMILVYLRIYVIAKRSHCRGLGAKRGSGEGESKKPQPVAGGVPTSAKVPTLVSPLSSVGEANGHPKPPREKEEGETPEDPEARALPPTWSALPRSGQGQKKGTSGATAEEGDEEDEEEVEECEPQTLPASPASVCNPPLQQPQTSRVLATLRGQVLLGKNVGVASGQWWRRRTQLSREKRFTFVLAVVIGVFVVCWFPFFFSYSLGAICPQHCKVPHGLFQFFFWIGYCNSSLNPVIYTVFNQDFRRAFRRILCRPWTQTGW
Adrenergic receptor alpha-2 (Rattus norvegicus), sequence (P22086 whole entry, looked up): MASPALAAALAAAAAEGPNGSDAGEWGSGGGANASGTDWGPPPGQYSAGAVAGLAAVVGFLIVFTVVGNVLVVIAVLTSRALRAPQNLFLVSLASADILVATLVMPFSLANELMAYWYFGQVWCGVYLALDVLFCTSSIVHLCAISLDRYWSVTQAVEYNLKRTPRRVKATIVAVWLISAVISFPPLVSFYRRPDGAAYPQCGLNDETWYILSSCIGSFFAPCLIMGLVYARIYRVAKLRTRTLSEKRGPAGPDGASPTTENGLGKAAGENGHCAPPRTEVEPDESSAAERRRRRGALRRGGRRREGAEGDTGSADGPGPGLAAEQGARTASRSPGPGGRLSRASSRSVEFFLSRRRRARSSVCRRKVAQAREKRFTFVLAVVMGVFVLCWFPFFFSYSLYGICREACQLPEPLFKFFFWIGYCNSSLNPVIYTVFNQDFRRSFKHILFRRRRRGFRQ
Adrenergic receptor alpha-2 (Rattus norvegicus), sequence (P22909 whole entry, looked up): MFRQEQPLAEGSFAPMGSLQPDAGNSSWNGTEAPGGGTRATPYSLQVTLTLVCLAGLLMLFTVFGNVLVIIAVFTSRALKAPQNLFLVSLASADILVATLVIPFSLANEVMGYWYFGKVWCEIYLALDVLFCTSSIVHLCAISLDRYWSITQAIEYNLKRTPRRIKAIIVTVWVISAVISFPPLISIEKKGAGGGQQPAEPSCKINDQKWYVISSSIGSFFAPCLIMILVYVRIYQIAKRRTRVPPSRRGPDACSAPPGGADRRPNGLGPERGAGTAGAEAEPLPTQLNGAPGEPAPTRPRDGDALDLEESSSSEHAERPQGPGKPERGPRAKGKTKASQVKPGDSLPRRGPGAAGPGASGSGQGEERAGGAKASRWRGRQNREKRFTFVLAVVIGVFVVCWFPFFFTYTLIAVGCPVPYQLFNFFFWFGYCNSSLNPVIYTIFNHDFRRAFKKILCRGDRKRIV
Adrenergic receptor alpha-1 (Rattus norvegicus), sequence (P15823 whole entry, looked up): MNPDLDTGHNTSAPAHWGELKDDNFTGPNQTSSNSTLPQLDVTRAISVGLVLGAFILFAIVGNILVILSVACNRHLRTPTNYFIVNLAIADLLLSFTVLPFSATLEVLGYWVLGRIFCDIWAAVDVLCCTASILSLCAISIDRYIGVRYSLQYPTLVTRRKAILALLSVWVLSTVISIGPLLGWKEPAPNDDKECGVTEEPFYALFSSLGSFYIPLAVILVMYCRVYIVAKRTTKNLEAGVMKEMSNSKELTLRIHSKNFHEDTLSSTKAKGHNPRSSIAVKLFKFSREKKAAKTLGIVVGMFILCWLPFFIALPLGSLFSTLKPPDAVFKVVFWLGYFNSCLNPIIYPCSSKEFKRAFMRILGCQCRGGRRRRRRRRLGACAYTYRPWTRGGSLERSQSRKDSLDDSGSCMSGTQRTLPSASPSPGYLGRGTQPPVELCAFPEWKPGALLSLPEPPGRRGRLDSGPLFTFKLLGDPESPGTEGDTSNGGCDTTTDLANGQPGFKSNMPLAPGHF
Adrenergic receptor alpha-1 (Rattus norvegicus), sequence (P23944 whole entry, looked up): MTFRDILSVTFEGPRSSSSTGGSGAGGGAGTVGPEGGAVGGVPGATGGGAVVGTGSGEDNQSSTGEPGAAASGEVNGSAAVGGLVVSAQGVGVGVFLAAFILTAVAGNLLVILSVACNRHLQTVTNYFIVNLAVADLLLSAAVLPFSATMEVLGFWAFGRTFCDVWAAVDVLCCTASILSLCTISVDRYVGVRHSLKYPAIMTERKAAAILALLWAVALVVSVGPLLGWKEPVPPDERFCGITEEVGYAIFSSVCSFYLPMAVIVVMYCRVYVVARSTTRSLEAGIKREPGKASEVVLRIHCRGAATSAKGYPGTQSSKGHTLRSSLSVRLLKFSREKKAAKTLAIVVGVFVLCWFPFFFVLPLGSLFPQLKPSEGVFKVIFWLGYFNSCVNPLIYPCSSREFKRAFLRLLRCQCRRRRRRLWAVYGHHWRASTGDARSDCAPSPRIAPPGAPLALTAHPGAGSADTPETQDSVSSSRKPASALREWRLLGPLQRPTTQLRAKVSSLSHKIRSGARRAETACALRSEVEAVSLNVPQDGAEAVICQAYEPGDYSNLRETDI
Adrenergic receptor alpha-1 (Rattus norvegicus), sequence (P43140 whole entry, looked up): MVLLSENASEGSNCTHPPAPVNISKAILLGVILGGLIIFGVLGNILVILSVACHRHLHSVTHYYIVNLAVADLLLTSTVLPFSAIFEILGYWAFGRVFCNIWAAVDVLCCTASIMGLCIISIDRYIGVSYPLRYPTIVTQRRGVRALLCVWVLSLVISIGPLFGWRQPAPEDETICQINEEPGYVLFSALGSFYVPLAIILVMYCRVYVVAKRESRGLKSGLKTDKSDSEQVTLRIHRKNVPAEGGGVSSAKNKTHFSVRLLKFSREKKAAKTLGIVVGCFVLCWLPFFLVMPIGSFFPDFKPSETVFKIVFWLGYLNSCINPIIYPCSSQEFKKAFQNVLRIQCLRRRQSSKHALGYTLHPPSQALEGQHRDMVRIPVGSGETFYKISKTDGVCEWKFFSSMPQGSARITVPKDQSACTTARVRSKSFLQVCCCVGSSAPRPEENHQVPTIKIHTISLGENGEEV

In assay [1], `CCCCCOC1(C2=NCCN2)COc2ccccc2O1` (centres undefined) had a potency relative to idazoxan of 0.72. Besides, the Ratio in assay [2] was found to be 1.2. Moreover, in assay [3], the Postsynaptic antagonist was found to be 0.6.
As to `c1ccc(C2(C3=NCCN3)COc3ccccc3O2)cc1` (centres undefined), the potency relative to idazoxan in assay [1] is 0.04. Further, the Ratio in assay [2] was 1.6. The molecule further yielded a Postsynaptic antagonist in assay [3] of 0.026.
In the same order, the values of `c1ccc2c(c1)OCC(OC1CCCC1)(C1=NCCN1)O2` (centres undefined) are 0.16, 0.16 and 1.
`CC1Oc2ccccc2OC1C1=NCCN1` (centres undefined) yielded a potency relative to idazoxan in assay [1] of 0.002. Further, the Ratio in assay [2] was 0.087. In assay [3], this molecule displayed a Postsynaptic antagonist of 0.023.
For `CCCCCCCC1(C2=NCCN2)COc2ccccc2O1` (centres undefined), in that order: 0.9, 0.85 and 1.1.
In the same order, the values of `C1=C(C2(C3=NCCN3)COc3ccccc3O2)CCCC1` (centres undefined) are 0.026, 0.035 and 0.75.
In assay [1], `COc1cc2c(cc1OC)OC(OC)(C1=NCCN1)CO2` (centres undefined) registered a potency relative to idazoxan of 0.006. The Ratio in assay [2] amounted to 0.1. In addition, the Postsynaptic antagonist in assay [3] came out at 0.05.
As to `Clc1ccc(COC2(C3=NCCN3)COc3ccccc3O2)cc1` (centres undefined), the potency relative to idazoxan in assay [1] turned out to be 1. Further, the Ratio in assay [2] was 0.4. Besides, in assay [3], the Postsynaptic antagonist came to 2.46.
In the same order, the values of `COc1ccc(COC2(C3=NCCN3)COc3ccccc3O2)cc1` (centres undefined) are 0.6, 0.13 and 4.8.
In the same order, the values of `OCCOC1(C2=NCCN2)COc2ccccc2O1` (centres undefined) are 1.4, 1.4 and 1.
For `C#CCOC1(C2=NCCN2)COc2ccccc2O1` (centres undefined), in that order: 1.2, 0.57 and 2.1.
`CCCCC1(C2=NCCN2)COc2ccccc2O1` (centres undefined) registered a potency relative to idazoxan in assay [1] of 1.5. In addition, in assay [2], the Ratio worked out at 0.68. In assay [3], this molecule had a Postsynaptic antagonist of 2.2.
For `c1ccc(CCOC2(C3=NCCN3)COc3ccccc3O2)cc1` (centres undefined), in that order: 1, 0.14 and 8.8.
In the same order, the values of `COC1(C2=NC(C)CN2)COc2ccccc2O1` (centres undefined) are 0.09, 0.09 and 1.
In the same order, the values of `COc1ccc(OC2(C3=NCCN3)COc3ccccc3O2)cc1` (centres undefined) are 0.34, 0.17 and 2.
Molecule `Cc1cccc(OC2(C3=NCCN3)COc3ccccc3O2)c1` (centres undefined) had a potency relative to idazoxan in assay [1] of 0.35. For the same molecule, the Ratio in assay [2] was 1.75. In assay [3], this molecule came in with a Postsynaptic antagonist of 0.2.
For `c1ccc(OC2(C3=NCCN3)COc3ccccc3O2)cc1` (centres undefined), in that order: 0.023, 0.023 and 1.
In the same order, the values of `OCCCCOC1(C2=NCCN2)COc2ccccc2O1` (centres undefined) are 0.24, 0.24 and 1.
In the same order, the values of `c1ccc2c(c1)OCC(C1=NCCN1)(C1CCCC1)O2` (centres undefined) are 0.015, 0.04 and 0.4.
In assay [1], `C1=C(C2(C3=NCCN3)COc3ccccc3O2)CCC1` (centres undefined) gave a potency relative to idazoxan of 0.15. Also, in assay [2], the Ratio turned out to be 1.7. Also, in assay [3], the Postsynaptic antagonist is 0.09.
For `C=CC1(C2=NCCN2)COc2ccccc2O1` (centres undefined), in that order: 1, 3.3 and 0.3.
In the case of `CC(C)C1(C2=NCCN2)COc2ccccc2O1` (centres undefined), the potency relative to idazoxan in assay [1] is 0.024. In addition, the Postsynaptic antagonist in assay [3] was under 0.006.
Consider `COCCOC1(C2=NCCN2)COc2ccccc2O1` (centres undefined), for which the potency relative to idazoxan in assay [1] was found to be 0.2. Moreover, the Ratio in assay [2] is 0.2. Further, in assay [3], the Postsynaptic antagonist turned out to be 1.
`Clc1ccccc1COC1(C2=NCCN2)COc2ccccc2O1` (centres undefined) showed a potency relative to idazoxan in assay [1] of 0.36. Further, the Ratio in assay [2] is 0.36. The molecule further returned a Postsynaptic antagonist in assay [3] of 1.
`COc1ccccc1COC1(C2=NCCN2)COc2ccccc2O1` (centres undefined) displayed a potency relative to idazoxan in assay [1] of 1.7. Also, in assay [2], the Ratio stood at 0.75. The molecule also returned a Postsynaptic antagonist in assay [3] of 2.3.
